# Reference: ChEMBL document CHEMBL3860038, “Discovery of (R,E)-N-(7-Chloro-1-(1-[4-(dimethylamino)but-2-enoyl]azepan-3-yl)-1H-benzo[d]imidazol-2-yl)-2-methylisonicotinamide (EGF816), a Novel, Potent, and WT Sparing Covalent Inhibitor of Oncogenic (L858R, ex19del) and Resistant (T790M) EGFR Mutants for the Treatment of EGFR Mutant …” (J Med Chem, 2016)
# Experiments:
# [1] = Volume of distribution at steady state in balb/c mouse at 5 mg/kg, iv by liquid chromatography-tandem mass spectrometry; assay type: ADME, organism-based; details: in vivo, read-out: Vdss
# Method in brief: (§1)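 Male animals (balb/c mice or Wistar rats) were used. Compound levels in plasma were measured by LC-MS/MS.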
# [2] = Inhibition of EGFR E746 to A750 deletion mutant phosphorylation in human patient derived HCC827 cells incubated for 3 hrs by ELISA method; assay type: cell-based; details: HCC827, 3 h
# Method in brief: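 HCC827 cells plated at 7500/well in 5% FBS/RPMI and left overnight at 37 °C. Then 3 h with a 12-point compound dilution series, no EGF stimulation. Lysed in Triton/protease/phosphatase-inhibitor buffer. Phospho-EGFR (Y1173) read by sandwich ELISA: anti-EGFR capture, anti-phospho-EGFR, anti-rabbit-HRP, chemiluminescence. IC50 from at least duplicates.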
# [3] = Aqueous solubility of the compound at pH 6.8; assay type: physicochemical
# Cytochrome P450 3A4 = Cytochrome P450 3A4 (Homo sapiens, UniProt P08684); test: Inhibition of CYP3A4 (unknown origin); assay type: ADME
# Sequence of Cytochrome P450 3A4 (P08684 whole entry): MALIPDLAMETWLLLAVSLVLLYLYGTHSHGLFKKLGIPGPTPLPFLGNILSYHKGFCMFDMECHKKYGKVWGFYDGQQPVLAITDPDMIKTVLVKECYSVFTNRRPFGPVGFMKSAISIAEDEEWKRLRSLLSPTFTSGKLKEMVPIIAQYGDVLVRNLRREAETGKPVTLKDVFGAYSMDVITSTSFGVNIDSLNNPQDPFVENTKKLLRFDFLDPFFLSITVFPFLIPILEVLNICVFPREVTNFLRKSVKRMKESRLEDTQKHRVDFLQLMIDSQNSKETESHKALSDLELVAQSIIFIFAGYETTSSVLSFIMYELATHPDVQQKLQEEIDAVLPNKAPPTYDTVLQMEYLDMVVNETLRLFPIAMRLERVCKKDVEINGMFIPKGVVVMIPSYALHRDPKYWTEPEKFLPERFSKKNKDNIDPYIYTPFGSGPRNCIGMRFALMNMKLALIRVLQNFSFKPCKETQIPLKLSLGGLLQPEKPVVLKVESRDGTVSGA
# Cytochrome P450 2D6 = Cytochrome P450 2D6 (Homo sapiens, UniProt P10635); test: Inhibition of CYP2D6 (unknown origin); assay type: ADME
# Sequence of Cytochrome P450 2D6 (P10635 whole entry): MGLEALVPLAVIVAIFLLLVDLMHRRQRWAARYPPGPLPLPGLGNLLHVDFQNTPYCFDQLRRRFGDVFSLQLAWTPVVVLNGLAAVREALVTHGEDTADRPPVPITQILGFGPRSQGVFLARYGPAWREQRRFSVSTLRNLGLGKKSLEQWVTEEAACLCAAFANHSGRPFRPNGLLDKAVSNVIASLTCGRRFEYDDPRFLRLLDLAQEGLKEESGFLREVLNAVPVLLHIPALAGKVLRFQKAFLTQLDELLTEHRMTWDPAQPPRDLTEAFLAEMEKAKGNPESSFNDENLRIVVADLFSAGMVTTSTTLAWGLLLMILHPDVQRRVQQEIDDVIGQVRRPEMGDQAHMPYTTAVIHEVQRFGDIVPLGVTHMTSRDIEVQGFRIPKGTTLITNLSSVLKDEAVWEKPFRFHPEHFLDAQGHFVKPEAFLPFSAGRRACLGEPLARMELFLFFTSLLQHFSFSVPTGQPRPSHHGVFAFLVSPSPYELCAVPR
# Cytochrome P450 2C9 = Cytochrome P450 2C9 (Homo sapiens, UniProt P11712); test: Inhibition of CYP2C9 (unknown origin); assay type: ADME
# Sequence of Cytochrome P450 2C9 (P11712 whole entry): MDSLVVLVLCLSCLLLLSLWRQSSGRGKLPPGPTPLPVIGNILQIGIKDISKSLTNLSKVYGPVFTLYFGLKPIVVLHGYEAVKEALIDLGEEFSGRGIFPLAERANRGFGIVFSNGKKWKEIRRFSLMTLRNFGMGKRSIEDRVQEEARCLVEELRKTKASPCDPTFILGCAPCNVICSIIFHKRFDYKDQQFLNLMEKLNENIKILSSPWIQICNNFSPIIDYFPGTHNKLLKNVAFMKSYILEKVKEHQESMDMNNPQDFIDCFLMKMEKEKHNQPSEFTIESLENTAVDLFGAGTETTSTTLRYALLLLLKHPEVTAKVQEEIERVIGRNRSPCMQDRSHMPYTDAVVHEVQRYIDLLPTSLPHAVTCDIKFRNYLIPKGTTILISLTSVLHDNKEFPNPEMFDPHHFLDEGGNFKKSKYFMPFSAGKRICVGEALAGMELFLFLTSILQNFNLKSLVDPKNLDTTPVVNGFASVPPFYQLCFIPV
# [4] = Intrinsic clearance in human liver microsomes; assay type: ADME; details: read-out: CLH
# [5] = Intrinsic clearance in mouse liver microsomes; assay type: ADME; details: read-out: CLH
# [6] = Clearance in balb/c mouse at 5 mg/kg, iv by liquid chromatography-tandem mass spectrometry; assay type: ADME, organism-based; details: in vivo
# Method in brief: (§2)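 Rodent PK in male balb/c mice and male Wistar rats; plasma drug levels by LC-MS/MS. Mouse oral dosing at 20 mg/kg, with compounds given as a 0.5% methylcellulose/0.5% Tween 80 suspension or as solutions (PEG300/D5W, or ethanol/PEG300 with Solutol or D5W), depending on compound.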
# [7] = AUC in balb/c mouse at 20 mg/kg, po by liquid chromatography-tandem mass spectrometry; assay type: ADME, organism-based; details: in vivo; method in brief: as §2
# [8] = Oral bioavailability in balb/c mouse at 20 mg/kg by liquid chromatography-tandem mass spectrometry; assay type: ADME, organism-based; details: in vivo; method in brief: as §2
# [9] = Antitumor activity against human NCI-H1975 cells xenografted in Foxn1 nude mouse assessed as reduction in tumor volume at 50 mg/kg, po qd for 5 days relative to untreated control; assay type: functional
# Method in brief: (§3)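 Female Foxn1 nude mice, H1975 cells inoculated subcutaneously. Randomized into groups once tumors reached 150−200 mm³, then dosed by oral gavage once daily for 5 days in 0.5% MC/0.5% Tween80 suspension (10 μL/g). Tumor volumes by caliper, (length × width × width)/2. %T/C = 100 × ΔT/ΔC, or % regression = 100 × ΔT/T_initial when ΔT < 0. Body weight recorded daily.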
# [10] = Time duration during which free plasma concentration stays above in-vitro IC50 level in human NCI-H1975 cells xenografted Foxn1 nude mouse at 50 mg/kg, po qd for 5 days; assay type: ADME, organism-based; details: in vivo, 120 h
# Method in brief: (§4)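 H1975 xenografts in Foxn1 nude mice, oral dosing once daily for 5 days. Plasma sampled after the last dose on day 5, at 30 min, 3 h, 7 h and 24 h. Free drug exposure was compared with in vitro cellular IC50 across the dosing interval.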
# [11] = Time duration during which free plasma concentration stays above in-vitro IC50 level in human NCI-H1975 cells xenografted Foxn1 nude mouse at 25 mg/kg, po qd for 5 days; assay type: ADME, organism-based; details: in vivo, 120 h; method in brief: as §4
# [12] = Antitumor activity against human NCI-H1975 cells xenografted in Foxn1 nude mouse assessed as reduction in tumor volume at 25 mg/kg, po qd for 5 days relative to untreated control; assay type: functional; method in brief: as §3
# Mus musculus [13] = test: Toxicity in human NCI-H1975 cells xenografted Foxn1 nude mouse assessed as change in body weight at 25 mg/kg, po qd for 5 days (reference value: […]); assay type: organism-based; details: in vivo, 120 h
# Mus musculus [14] = test: Toxicity in human NCI-H1975 cells xenografted Foxn1 nude mouse assessed as change in body weight at 50 mg/kg, po qd for 5 days (reference value: […]); assay type: organism-based; details: in vivo, 120 h
# [15] = Mean residence time in balb/c mouse at 5 mg/kg, iv by liquid chromatography-tandem mass spectrometry; assay type: ADME, organism-based; details: in vivo
# [16] = AUC in balb/c mouse at 5 mg/kg, iv by liquid chromatography-tandem mass spectrometry; assay type: ADME, organism-based; details: in vivo
# [17] = Cmax in balb/c mouse at 20 mg/kg, po by liquid chromatography-tandem mass spectrometry; assay type: ADME, organism-based; parameters: dose 20 mg/kg, route oral; details: in vivo; method in brief: as §2
# [18] = Tmax in balb/c mouse at 20 mg/kg, po by liquid chromatography-tandem mass spectrometry; assay type: ADME, organism-based; details: in vivo; method in brief: as §2
# [19] = Clearance in Wistar rat at 3 mg/kg, iv by liquid chromatography-tandem mass spectrometry; assay type: ADME, organism-based; details: in vivo; method in brief: as §2
# [20] = Volume of distribution at steady state in Wistar rat at 3 mg/kg, iv by liquid chromatography-tandem mass spectrometry; assay type: ADME, organism-based; details: in vivo, read-out: Vdss; method in brief: as §1
# [21] = Mean residence time in Wistar rat at 3 mg/kg, iv by liquid chromatography-tandem mass spectrometry; assay type: ADME, organism-based; details: in vivo
# [22] = AUC in Wistar rat at 3 mg/kg, iv by liquid chromatography-tandem mass spectrometry; assay type: ADME, organism-based; details: in vivo
# [23] = AUC in Wistar rat at 10 mg/kg, po by liquid chromatography-tandem mass spectrometry; assay type: ADME, organism-based; details: in vivo; method in brief: as §2
# [24] = Cmax in Wistar rat at 10 mg/kg, po by liquid chromatography-tandem mass spectrometry; assay type: ADME, organism-based; parameters: dose 10 mg/kg, route oral; details: in vivo; method in brief: as §2
# [25] = Tmax in Wistar rat at 10 mg/kg, po by liquid chromatography-tandem mass spectrometry; assay type: ADME, organism-based; details: in vivo; method in brief: as §2
# [26] = Oral bioavailability in Wistar rat at 10 mg/kg by liquid chromatography-tandem mass spectrometry; assay type: ADME, organism-based; details: in vivo; method in brief: as §2
# [27] = Clearance in Wistar rat at 3 mg/kg, iv by liquid chromatography-tandem mass spectrometry relative to liver blood flow; assay type: ADME, organism-based; details: in vivo
# [28] = Clearance in balb/c mouse at 5 mg/kg, iv by liquid chromatography-tandem mass spectrometry relative to liver blood flow; assay type: ADME, organism-based; details: in vivo
# Homo sapiens [29] = species: Homo sapiens; test: Antitumor activity in NSCLC patient assessed as response rate; assay type: functional
# Homo sapiens [30] = species: Homo sapiens; test: Antitumor activity in NSCLC patient assessed as disease control rate; assay type: functional
# [31] = target: Epidermal growth factor receptor (Homo sapiens, UniProt P00533, L858R/T790M); test: Inhibition of EGFR L858R/T790M mutant phosphorylation in human patient derived H1975 cells incubated for 3 hrs by ELISA method; assay type: cell-based
# Sequence of Epidermal growth factor receptor (Homo sapiens, UniProt P00533, L858R/T790M) (P00533 25-1210 T790M/L858R limits assumed): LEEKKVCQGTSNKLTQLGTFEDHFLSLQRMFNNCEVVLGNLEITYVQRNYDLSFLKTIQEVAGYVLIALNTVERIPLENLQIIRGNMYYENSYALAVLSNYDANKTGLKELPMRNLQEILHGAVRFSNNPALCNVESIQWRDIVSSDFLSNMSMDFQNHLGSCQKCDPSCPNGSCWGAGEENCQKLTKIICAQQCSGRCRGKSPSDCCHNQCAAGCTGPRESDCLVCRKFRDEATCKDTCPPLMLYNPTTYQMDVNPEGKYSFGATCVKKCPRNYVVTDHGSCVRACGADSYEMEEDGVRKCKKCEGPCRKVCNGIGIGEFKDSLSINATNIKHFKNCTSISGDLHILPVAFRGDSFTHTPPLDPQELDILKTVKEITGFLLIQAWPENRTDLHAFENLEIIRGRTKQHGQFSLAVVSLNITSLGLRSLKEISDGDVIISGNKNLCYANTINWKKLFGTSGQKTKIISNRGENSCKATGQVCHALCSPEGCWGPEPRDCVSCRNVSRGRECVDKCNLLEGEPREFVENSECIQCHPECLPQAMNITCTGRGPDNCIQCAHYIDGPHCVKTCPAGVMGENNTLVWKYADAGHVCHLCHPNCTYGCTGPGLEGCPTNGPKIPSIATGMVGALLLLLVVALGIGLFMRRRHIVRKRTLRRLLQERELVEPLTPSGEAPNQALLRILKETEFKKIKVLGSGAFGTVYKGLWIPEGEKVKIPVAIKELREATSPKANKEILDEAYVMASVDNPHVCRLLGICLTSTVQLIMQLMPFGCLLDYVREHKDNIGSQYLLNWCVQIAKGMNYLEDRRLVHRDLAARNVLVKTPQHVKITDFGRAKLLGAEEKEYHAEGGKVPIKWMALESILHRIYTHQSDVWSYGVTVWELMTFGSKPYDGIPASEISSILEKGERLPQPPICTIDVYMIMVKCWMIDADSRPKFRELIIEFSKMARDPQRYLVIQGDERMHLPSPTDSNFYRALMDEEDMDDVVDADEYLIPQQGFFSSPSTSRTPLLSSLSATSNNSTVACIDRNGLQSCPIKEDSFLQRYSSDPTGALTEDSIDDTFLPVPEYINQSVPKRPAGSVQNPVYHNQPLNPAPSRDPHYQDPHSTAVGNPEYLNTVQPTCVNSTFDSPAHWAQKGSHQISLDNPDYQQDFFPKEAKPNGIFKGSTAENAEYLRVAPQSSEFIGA
# [32] = target: Epidermal growth factor receptor (Homo sapiens, UniProt P00533, L858R); test: Inhibition of EGFR L858R mutant phosphorylation in human patient derived H3255 cells incubated for 3 hrs by ELISA method; assay type: cell-based
# Sequence of Epidermal growth factor receptor (Homo sapiens, UniProt P00533, L858R) (P00533 25-1210 L858R limits assumed): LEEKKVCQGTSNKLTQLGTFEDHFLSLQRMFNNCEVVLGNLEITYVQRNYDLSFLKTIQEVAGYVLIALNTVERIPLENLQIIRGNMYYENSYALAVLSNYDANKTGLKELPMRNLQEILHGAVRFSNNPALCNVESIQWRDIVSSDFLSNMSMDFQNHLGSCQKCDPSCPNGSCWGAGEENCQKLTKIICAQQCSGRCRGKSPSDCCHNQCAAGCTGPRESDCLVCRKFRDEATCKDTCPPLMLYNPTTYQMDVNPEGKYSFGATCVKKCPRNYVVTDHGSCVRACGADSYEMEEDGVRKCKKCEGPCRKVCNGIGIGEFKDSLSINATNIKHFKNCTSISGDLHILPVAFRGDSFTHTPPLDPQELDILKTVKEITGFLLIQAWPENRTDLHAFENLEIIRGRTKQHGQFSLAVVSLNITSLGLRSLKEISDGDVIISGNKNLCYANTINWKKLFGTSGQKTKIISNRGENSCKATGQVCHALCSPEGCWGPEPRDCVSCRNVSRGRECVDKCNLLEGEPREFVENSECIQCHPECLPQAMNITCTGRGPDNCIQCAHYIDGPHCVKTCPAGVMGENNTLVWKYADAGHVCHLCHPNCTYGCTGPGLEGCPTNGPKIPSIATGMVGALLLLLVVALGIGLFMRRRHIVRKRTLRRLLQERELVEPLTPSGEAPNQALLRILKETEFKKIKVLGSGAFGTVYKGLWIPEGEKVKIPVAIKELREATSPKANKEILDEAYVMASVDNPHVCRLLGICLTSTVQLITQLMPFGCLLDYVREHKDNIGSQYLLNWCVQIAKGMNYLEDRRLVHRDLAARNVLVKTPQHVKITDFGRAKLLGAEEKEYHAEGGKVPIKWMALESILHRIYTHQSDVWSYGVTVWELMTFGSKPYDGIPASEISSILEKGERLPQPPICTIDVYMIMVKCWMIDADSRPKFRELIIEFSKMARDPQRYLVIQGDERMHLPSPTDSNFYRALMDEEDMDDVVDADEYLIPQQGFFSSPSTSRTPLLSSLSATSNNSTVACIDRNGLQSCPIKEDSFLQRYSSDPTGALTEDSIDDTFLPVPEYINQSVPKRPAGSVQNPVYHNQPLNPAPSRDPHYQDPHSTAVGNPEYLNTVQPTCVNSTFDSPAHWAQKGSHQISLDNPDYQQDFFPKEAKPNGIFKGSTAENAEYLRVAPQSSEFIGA
# [33] = target: Epidermal growth factor receptor (Homo sapiens, UniProt P00533); test: Inhibition of wild type EGFR phosphorylation in human HaCaT cells incubated for 3 hrs by ELISA method; assay type: cell-based
# Sequence of Epidermal growth factor receptor (Homo sapiens, UniProt P00533) (P00533 whole entry): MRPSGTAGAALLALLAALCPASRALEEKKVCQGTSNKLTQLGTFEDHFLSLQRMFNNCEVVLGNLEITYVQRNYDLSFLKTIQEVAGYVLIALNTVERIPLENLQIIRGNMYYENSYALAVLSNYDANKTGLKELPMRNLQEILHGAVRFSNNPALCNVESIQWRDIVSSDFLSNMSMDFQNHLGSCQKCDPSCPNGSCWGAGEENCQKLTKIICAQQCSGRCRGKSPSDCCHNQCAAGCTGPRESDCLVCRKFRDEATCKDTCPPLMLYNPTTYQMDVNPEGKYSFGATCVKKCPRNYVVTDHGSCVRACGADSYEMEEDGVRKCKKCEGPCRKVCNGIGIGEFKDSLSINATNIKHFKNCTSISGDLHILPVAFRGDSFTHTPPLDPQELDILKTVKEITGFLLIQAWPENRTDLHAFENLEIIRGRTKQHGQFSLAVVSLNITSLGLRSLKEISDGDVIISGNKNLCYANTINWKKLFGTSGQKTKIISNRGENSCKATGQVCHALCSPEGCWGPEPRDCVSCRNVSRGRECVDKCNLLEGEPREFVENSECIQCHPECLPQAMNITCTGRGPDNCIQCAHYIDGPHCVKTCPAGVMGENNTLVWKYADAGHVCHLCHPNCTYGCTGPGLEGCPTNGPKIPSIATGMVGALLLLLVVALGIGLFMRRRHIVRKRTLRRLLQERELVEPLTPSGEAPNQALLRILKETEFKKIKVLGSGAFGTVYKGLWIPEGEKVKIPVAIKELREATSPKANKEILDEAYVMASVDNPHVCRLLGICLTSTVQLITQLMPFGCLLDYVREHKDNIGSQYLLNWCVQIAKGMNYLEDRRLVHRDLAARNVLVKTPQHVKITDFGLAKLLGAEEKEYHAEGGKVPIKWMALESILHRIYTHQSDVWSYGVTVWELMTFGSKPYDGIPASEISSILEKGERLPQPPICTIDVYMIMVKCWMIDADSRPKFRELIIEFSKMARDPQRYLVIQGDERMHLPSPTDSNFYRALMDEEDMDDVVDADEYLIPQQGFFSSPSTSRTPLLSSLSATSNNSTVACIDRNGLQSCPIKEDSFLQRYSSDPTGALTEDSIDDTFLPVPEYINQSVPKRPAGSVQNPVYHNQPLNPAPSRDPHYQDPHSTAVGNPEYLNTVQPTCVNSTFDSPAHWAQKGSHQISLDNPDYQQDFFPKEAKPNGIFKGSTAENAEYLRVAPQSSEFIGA
# [34] = Glutathione reactivity assessed as GSH adduct formation incubated for 1 hr using 10 mM glutathione
# Method in brief: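 Compound incubated 1 h with 10 mM glutathione; GSH adduct formation measured.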
# [35] = Time duration during which free plasma concentration stays above in-vitro IC50 level in human NCI-H1975 cells xenografted Foxn1 nude mouse at 20 mg/kg, po qd for 5 days; assay type: ADME, organism-based; details: in vivo, 120 h; method in brief: as §4
# [36] = Antitumor activity against human NCI-H1975 cells xenografted in Foxn1 nude mouse assessed as reduction in tumor volume at 20 mg/kg, po qd for 5 days relative to untreated control; assay type: functional; method in brief: as §3
# Mus musculus [37] = test: Toxicity in human NCI-H1975 cells xenografted Foxn1 nude mouse assessed as change in body weight at 20 mg/kg, po qd for 5 days (reference value: […]); assay type: organism-based; details: in vivo, 120 h
# [38] = Clearance in dog at 1 mg/kg, iv by liquid chromatography-tandem mass spectrometry; assay type: ADME, organism-based, Canis lupus familiaris; details: in vivo
# [39] = Volume of distribution at steady state in dog at 1 mg/kg, iv by liquid chromatography-tandem mass spectrometry; assay type: ADME, organism-based, Canis lupus familiaris; details: in vivo, read-out: Vdss
# [40] = Mean residence time in dog at 1 mg/kg, iv by liquid chromatography-tandem mass spectrometry; assay type: ADME, organism-based, Canis lupus familiaris; details: in vivo
# [41] = AUC in dog at 1 mg/kg, iv by liquid chromatography-tandem mass spectrometry; assay type: ADME, organism-based, Canis lupus familiaris; details: in vivo
# [42] = AUC in dog at 10 mg/kg, po by liquid chromatography-tandem mass spectrometry; assay type: ADME, organism-based, Canis lupus familiaris; details: in vivo
# [43] = Cmax in dog at 10 mg/kg, po by liquid chromatography-tandem mass spectrometry; assay type: ADME, organism-based, Canis lupus familiaris; parameters: dose 10 mg/kg, route oral; details: in vivo
# [44] = Tmax in dog at 10 mg/kg, po by liquid chromatography-tandem mass spectrometry; assay type: ADME, organism-based, Canis lupus familiaris; details: in vivo
# [45] = Oral bioavailability in dog at 10 mg/kg by liquid chromatography-tandem mass spectrometry; assay type: ADME, organism-based, Canis lupus familiaris; details: in vivo
smiles,measurement,setting,value
Cc1cc(C(=O)Nc2nc3cccc(Cl)c3n2[C@@H]2CCCCN(C(=O)/C=C/CN(C)C)C2)ccn1 [NAZARTINIB],Vd,[1],2.8 L/kg
same,IC50,[2],1.52 nM
same,solubility,[3],> 175 µM
same,IC50,Cytochrome P450 3A4,> 25000 nM
same,IC50,Cytochrome P450 2D6,7000 nM
same,IC50,Cytochrome P450 2C9,> 25000 nM
same,microsomal CLint,[4],34 µL/min/mg
same,microsomal CLint,[5],66 µL/min/mg
same,clearance,[6],31.6 mL/min/kg
same,AUC,[7],12.8 µM·h
same,bioavailability,[8],60%
same,T/C,[9],-72%
same,Time,[10],<= 14 hr
same,Time,[11],<= 14 hr
same,T/C,[12],-32%
same,Activity,Mus musculus [13],5.3%
same,Activity,Mus musculus [14],3.8%
same,MRT,[15],1.5 h
same,AUC,[16],5.34 µM·h
same,Cmax,[17],2940 nM
same,Tmax,[18],0.83 h
same,clearance,[19],15.7 mL/min/kg
same,Vd,[20],2.4 L/kg
same,MRT,[21],2.6 h
same,AUC,[22],6.53 µM·h
same,AUC,[23],12 µM·h
same,Cmax,[24],987 nM
same,Tmax,[25],3 h
same,bioavailability,[26],55%
same,CL,[27],30%
same,CL,[28],35%
same,Activity,Homo sapiens [29],60%
same,Activity,Homo sapiens [30],93%
Cc1cc(C(=O)Nc2nc3cccc(C)c3n2[C@@H]2CCCCN(C(=O)/C=C/CN(C)C)C2)ccn1,IC50,[31],2.11 nM
same,IC50,[32],3.05 nM
same,IC50,[2],1.01 nM
same,IC50,[33],68 nM
same,solubility,[3],> 175 µM
same,IC50,Cytochrome P450 3A4,> 25000 nM
same,IC50,Cytochrome P450 2D6,> 25000 nM
same,IC50,Cytochrome P450 2C9,> 25000 nM
same,microsomal CLint,[4],26 µL/min/mg
same,microsomal CLint,[5],62 µL/min/mg
same,clearance,[6],68.5 mL/min/kg
same,AUC,[7],3.53 µM·h
same,bioavailability,[8],34%
same,Drug metabolism,[34],< 5%
same,T/C,[9],-65%
same,Time,[35],<= 14 hr
same,T/C,[36],-6%
same,Activity,Mus musculus [14],-5%
same,Activity,Mus musculus [37],-1.1%
Cc1cc(C(=O)Nc2nc3cccc(Cl)c3n2[C@@H]2CCCCN(C(=O)/C=C/CN(C)C)C2)ccn1.Cl,clearance,[38],43.7 mL/min/kg
same,Vd,[39],35.2 L/kg
same,MRT,[40],13.8 h
same,AUC,[41],0.783 µM·h
same,AUC,[42],5.23 µM·h
same,Cmax,[43],435 nM
same,Tmax,[44],2.3 h
same,bioavailability,[45],67%
